Results taken from ChEMBL document CHEMBL4038284, “Synthesis of novel quinoline-based 4,5-dihydro-1H-pyrazoles as potential anticancer, antifungal, antibacterial and antiprotozoal agents” (Eur J Med Chem, 2017).
≈ marks a conversion by molar mass, not a printed value. Calls of active or inactive are those of the source. The calls are words filed in the database; no cut-off is given here.

Legend:
UACC-257 = experiment: Growth inhibition of human UACC257 cells at 10 uM incubated for 48 hrs by sulforhodamine B assay; type: functional, cell-based
Procedure, shortened: (§1)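 NCI-60 single-dose screen at 10 µM for 48 h. Cells were grown in RPMI-1640 with 5% FBS and 2 mM L-glutamine and preincubated 24 h before compound. Time-zero plates were TCA-fixed at compound addition. After exposure, cells were TCA-fixed, stained with SRB and read at 515 nm. Percentage growth was calculated against time-zero and untreated-control absorbances.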

Candida albicans [1] = experiment: Growth inhibition of Candida albicans ATCC 10231 at 250 ug/ml incubated for 48 hrs under dark condition by broth microdilution method relative to control; type: functional; details: ATCC 10231, 48 h, read-out: GI
Procedure, shortened: (§2)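 CLSI M27-A3 broth microdilution in RPMI-1640, DMSO ≤1%. Inoculum 1-5 × 10^3 CFU/mL. Incubated 48 h at 30 °C, dark. % inhibition = 100 − (OD405 test − sterility control)/(OD405 growth control − sterility control), with growth and sterility control wells. Triplicate.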

Candida albicans [2] = experiment: Growth inhibition of Candida albicans ATCC 10231 at 31.25 ug/ml incubated for 48 hrs under dark condition by broth microdilution method relative to control; type: functional; details: ATCC 10231, 48 h, read-out: GI; procedure, shortened: as §2
Klebsiella pneumoniae [3] = experiment: Antibacterial activity against ESBL positive Klebsiella pneumoniae ATCC 700603 after 24 hrs by resazurin dye based microdilution assay; type: functional; details: Klebsiella pneumoniae, 700603, 24 h
Procedure, shortened: (§3)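 MIC taken as the lowest concentration giving visible inhibition and/or by resazurin (1 mg/mL). Gentamicin was the control. Run in duplicate, repeated at least three times.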

Cryptococcus neoformans [4] = experiment: Growth inhibition of Cryptococcus neoformans ATCC 32264 at 3.4 ug/ml incubated for 48 hrs under dark condition by broth microdilution method relative to control; type: functional; details: ATCC 32264, 48 h, read-out: GI
SF-295 = experiment: Growth inhibition of human SF295 cells at 10 uM incubated for 48 hrs by sulforhodamine B assay; type: functional, cell-based
Procedure, shortened: (§4)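 NCI 60-line panel, single 10 μM dose. Cells were grown in RPMI-1640 with 5% FBS and 2 mM L-glutamine and pre-incubated 24 h before compound addition (DMSO stock). Exposure was 48 h at 37 °C, 5% CO2. Cells were fixed with cold TCA (10% final), stained with 0.4% SRB, bound dye dissolved in 10 mM Tris base, A515 read. Growth was taken relative to time-zero and untreated control plates.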

NCI-H322M = experiment: Growth inhibition of human NCI-H322M cells at 10 uM incubated for 48 hrs by sulforhodamine B assay; type: functional, cell-based; procedure, shortened: as §4
MDA-MB-435 = experiment: Growth inhibition of human MDA-MB-435 cells at 10 uM incubated for 48 hrs by sulforhodamine B assay; type: functional, cell-based; procedure, shortened: as §4
NCI-H23 = experiment: Growth inhibition of human NCI-H23 cells at 10 uM incubated for 48 hrs by sulforhodamine B assay; type: functional, cell-based; procedure, shortened: as §4
SR = experiment: Growth inhibition of human SR cells at 10 uM incubated for 48 hrs by sulforhodamine B assay; type: functional, cell-based; procedure, shortened: as §1
ACHN = experiment: Growth inhibition of human ACHN cells at 10 uM incubated for 48 hrs by sulforhodamine B assay; type: functional, cell-based
Procedure, shortened: (§5)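 NCI 60-cell-line screen at a single 10 µM dose. Cells in RPMI-1640 with 5% FBS and 2 mM L-glutamine, pre-incubated 24 h, then treated for 48 h at 37 °C. TCA fixation, sulforhodamine B staining, absorbance at 515 nm. Percentage growth calculated against time-zero and untreated controls.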

Cryptococcus neoformans [5] = experiment: Growth inhibition of Cryptococcus neoformans ATCC 32264 at 125 ug/ml incubated for 48 hrs under dark condition by broth microdilution method relative to control; type: functional; details: ATCC 32264, 48 h, read-out: GI; procedure, shortened: as §2
U-937 = experiment: Cytotoxicity against human U937 cells after 72 hrs by MTT assay; type: cell-based; details: u-937, 72 h
Procedure, shortened: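 Exponentially growing U-937 at 1 × 10^5 cells/mL in RPMI-1640 with 10% FBS were exposed to 200, 50, 12.5 and 3.125 µg/mL for 72 h at 37 °C, 5% CO2. MTT for 3 h, stopped with isopropanol/SDS, formazan read at 570 nm, blank-corrected. LC50 by Probit from % viability against untreated cells. Triplicate, at least two independent experiments.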

Klebsiella pneumoniae [6] = experiment: Antibacterial activity against carbapenemase positive Klebsiella pneumoniae BAA 1705 after 24 hrs by resazurin dye based microdilution assay; type: functional; details: BAA 1705, 24 h; procedure, shortened: as §3
NCI-H460 = experiment: Growth inhibition of human NCI-H460 cells at 10 uM incubated for 48 hrs by sulforhodamine B assay; type: functional, cell-based; procedure, shortened: as §4
EKVX = experiment: Growth inhibition of human EKVX cells at 10 uM incubated for 48 hrs by sulforhodamine B assay; type: functional, cell-based; procedure, shortened: as §5
CCRF-CEM = experiment: Growth inhibition of human CCRF-CEM cells at 10 uM incubated for 48 hrs by sulforhodamine B assay; type: functional, cell-based; procedure, shortened: as §5
IGROV-1 = experiment: Growth inhibition of human IGROV1 cells at 10 uM incubated for 48 hrs by sulforhodamine B assay; type: functional, cell-based; procedure, shortened: as §4
HCT-15 = experiment: Growth inhibition of human HCT15 cells at 10 uM incubated for 48 hrs by sulforhodamine B assay; type: functional, cell-based; procedure, shortened: as §5
Hs-578T = experiment: Growth inhibition of human Hs578T cells at 10 uM incubated for 48 hrs by sulforhodamine B assay; type: functional, cell-based; procedure, shortened: as §4
OVCAR-3 = experiment: Growth inhibition of human OVCAR3 cells at 10 uM incubated for 48 hrs by sulforhodamine B assay; type: functional, cell-based; procedure, shortened: as §4
SK-MEL-5 = experiment: Growth inhibition of human SK-MEL-5 cells at 10 uM incubated for 48 hrs by sulforhodamine B assay; type: functional, cell-based; procedure, shortened: as §1
HCC 2998 = experiment: Growth inhibition of human HCC2998 cells at 10 uM incubated for 48 hrs by sulforhodamine B assay; type: functional, cell-based; procedure, shortened: as §5
RPMI-8226 = experiment: Growth inhibition of human RPMI8226 cells at 10 uM incubated for 48 hrs by sulforhodamine B assay; type: functional, cell-based; procedure, shortened: as §4
K562 = experiment: Growth inhibition of human K562 cells at 10 uM incubated for 48 hrs by sulforhodamine B assay; type: functional, cell-based; procedure, shortened: as §4
SNB-19 = experiment: Growth inhibition of human SNB19 cells at 10 uM incubated for 48 hrs by sulforhodamine B assay; type: functional, cell-based; procedure, shortened: as §1
Candida albicans [7] = experiment: Growth inhibition of Candida albicans ATCC 10231 at 7.8 ug/ml incubated for 48 hrs under dark condition by broth microdilution method relative to control; type: functional; details: ATCC 10231, 48 h, read-out: GI; procedure, shortened: as §2
OVCAR-4 = experiment: Growth inhibition of human OVCAR4 cells at 10 uM incubated for 48 hrs by sulforhodamine B assay; type: functional, cell-based; procedure, shortened: as §4
NCI/ADR-RES = experiment: Growth inhibition of human NCI/ADR-RES cells at 10 uM incubated for 48 hrs by sulforhodamine B assay; type: functional, cell-based; procedure, shortened: as §4
SW-620 = experiment: Growth inhibition of human SW620 cells at 10 uM incubated for 48 hrs by sulforhodamine B assay; type: functional, cell-based; procedure, shortened: as §1
OVCAR-8 = experiment: Growth inhibition of human OVCAR8 cells at 10 uM incubated for 48 hrs by sulforhodamine B assay; type: functional, cell-based; procedure, shortened: as §4

| SMILES | growth inhibition (GI) (UACC-257) | inhibition of growth at 250 µg/mL (Candida albicans [1]) [%] | inhibition of growth at 31.25 µg/mL (Candida albicans [2]) [%] | MIC (Klebsiella pneumoniae [3]) [µg/mL] | inhibition of growth at 3.4 µg/mL (Cryptococcus neoformans [4]) [%] | growth inhibition (GI) (SF-295) | growth inhibition (GI) (NCI-H322M) | growth inhibition (GI) (MDA-MB-435) | growth inhibition (GI) (NCI-H23) | growth inhibition (GI) (SR) | growth inhibition (GI) (ACHN) | inhibition of growth at 125 µg/mL (Cryptococcus neoformans [5]) [%] | LC50 (U-937) [µg/mL] | MIC (Klebsiella pneumoniae [6]) [µg/mL] | growth inhibition (GI) (NCI-H460) | growth inhibition (GI) (EKVX) | growth inhibition (GI) (CCRF-CEM) | growth inhibition (GI) (IGROV-1) | growth inhibition (GI) (HCT-15) | inhibition of growth at 7.8 µg/mL (Candida albicans [7]) [%] | other results |
| --- | --- | --- | --- | --- | --- | --- | --- | --- | --- | --- | --- | --- | --- | --- | --- | --- | --- | --- | --- | --- | --- |
| COc1ccc(C(=O)/C=C/c2cccc(Nc3ccnc4cc(Cl)ccc34)c2)cc1 | Active | 59.6 | 26.9 | > 1000 | 0 | Active | Active | Active | Active | Active | Active | 34.4 | 8.1 (≈ 19.5 µM) | > 1000 | Active | Active | Active | Active | Active | 12.5 | growth inhibition (GI) (Hs-578T): Active; growth inhibition (GI) (OVCAR-3): Active; growth inhibition (GI) (SK-MEL-5): Active; growth inhibition (GI) (HCC 2998): Active; growth inhibition (GI) (RPMI-8226): Active; growth inhibition (GI) (K562): Active; growth inhibition (GI) (SNB-19): Active; growth inhibition (GI) (OVCAR-4): Active; growth inhibition (GI) (NCI/ADR-RES): Active; growth inhibition (GI) (SW-620): Active; growth inhibition (GI) (OVCAR-8): Active |
| COc1cc(C(=O)/C=C/c2cccc(Nc3ccnc4cc(Cl)ccc34)c2)cc(OC)c1OC | Active | 13.7 | 6.92 | > 1000 | 0 | Active | Active | Active | Active | Active | Active | 6.74 | 0.9 (≈ 1.89 µM) | > 1000 | Active | Active | Active | Active | Active | 2.51 | growth inhibition (GI) (Hs-578T): Active; growth inhibition (GI) (OVCAR-3): Active; growth inhibition (GI) (SK-MEL-5): Active; growth inhibition (GI) (HCC 2998): Active; growth inhibition (GI) (RPMI-8226): Active; growth inhibition (GI) (K562): Active; growth inhibition (GI) (SNB-19): Active; growth inhibition (GI) (OVCAR-4): Active; growth inhibition (GI) (NCI/ADR-RES): Active; growth inhibition (GI) (SW-620): Active; growth inhibition (GI) (OVCAR-8): Active |
| O=CN1N=C(c2ccc(Cl)cc2)CC1c1cccc(Nc2ccnc3cc(Cl)ccc23)c1 (configuration not stated) | Active | 67.5 | 24.5 | > 1000 | 37.7 | Active | Active | Active | Active | Active | Active | 75.7 | 0.6 (≈ 1.3 µM) | > 1000 | Active | Active | Active | Active | Active | 12 | growth inhibition (GI) (Hs-578T): Active; growth inhibition (GI) (OVCAR-3): Active; growth inhibition (GI) (SK-MEL-5): Active; growth inhibition (GI) (HCC 2998): Active; growth inhibition (GI) (RPMI-8226): Active; growth inhibition (GI) (K562): Active; growth inhibition (GI) (SNB-19): Active; growth inhibition (GI) (OVCAR-4): Active; growth inhibition (GI) (NCI/ADR-RES): Active; growth inhibition (GI) (SW-620): Active; growth inhibition (GI) (OVCAR-8): Active |
| COc1ccc(C2=NN(C=O)C(c3cccc(Nc4ccnc5cc(Cl)ccc45)c3)C2)cc1 (configuration not stated) | Active | 34.5 | 14.7 | > 1000 | 4.06 | Active | Active | Active | Active | Active | Active | 52.5 | 0.3 (≈ 0.657 µM) | > 1000 | Active | Active | Active | Active | Active | 7.43 | growth inhibition (GI) (Hs-578T): Active; growth inhibition (GI) (OVCAR-3): Active; growth inhibition (GI) (SK-MEL-5): Active; growth inhibition (GI) (HCC 2998): Active; growth inhibition (GI) (RPMI-8226): Active; growth inhibition (GI) (K562): Active; growth inhibition (GI) (SNB-19): Active; growth inhibition (GI) (OVCAR-4): Active; growth inhibition (GI) (NCI/ADR-RES): Active; growth inhibition (GI) (SW-620): Active; growth inhibition (GI) (OVCAR-8): Active |
| O=Cc1cccc(Nc2ccnc3cc(Cl)ccc23)c1 | – | 59.2 | 10.6 | > 1000 | 5.03 | – | – | – | – | – | – | 38.5 | 0.6 (≈ 2.12 µM) | 250 (≈ 884 µM) | – | – | – | – | – | 1.48 | – |
